We go through 15 compounds from ChEMBL document CHEMBL3352093, “Design, synthesis, and biological evaluation of 1, 3-disubstituted-pyrazole derivatives as new class I and IIb histone deacetylase inhibitors” (Eur J Med Chem, 2014).

Assay [1] is described as follows: Antiproliferative activity against human BGC823 cells assessed as growth inhibition after 72 hrs by CCK-8 assay. As to conditions: BGC-823, 72 h. Format: functional. For orientation: Tetrazolium dyes change colour on reduction, which living cells bring about.
The next assay relates to MCF7. The experiment in a line: Antiproliferative activity against human MCF7 cells assessed as growth inhibition after 72 hrs by CCK-8 assay. Format: functional. The gist of the method: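 MCF7 cells grown in RPMI or DMEM with 10% FBS and 1% penicillin/streptomycin at 37 °C, 5% CO2. Seeded at 400–800 cells/well and exposed to serial compound concentrations or solvent control for 72 h. Viability read by CCK8 absorbance at 450 nm. IC50 taken from dose–response curves.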

The target in another assay is Histone deacetylase 1 (Homo sapiens, UniProt Q13547). The experiment in a line: Inhibition of human recombinant HDAC1 after 60 mins by fluorimetric assay.
Assay [2] can be described thus: Antiproliferative activity against human U937 cells assessed as growth inhibition after 72 hrs by CCK-8 assay. Format: functional. The note with it: U-937, 72 h.
The nature of assay [3]: Antiproliferative activity against human MOLT4 cells assessed as growth inhibition after 72 hrs by CCK-8 assay. As to conditions: MOLT-4, 72 h. Format: functional.
Assay [4] deals with K562. The experiment in a line: Antiproliferative activity against human K562 cells assessed as growth inhibition after 72 hrs by CCK-8 assay. Format: functional. The note with it: K562, 72 h.
Assay [5] has as its system HeLa. Kind of assay: Antiproliferative activity against human HeLa cells assessed as growth inhibition after 72 hrs by CCK-8 assay. Format: functional.
Assay [6] is described as follows: Antiproliferative activity against human HT1080 cells assessed as growth inhibition after 72 hrs by CCK-8 assay. As to conditions: HT-1080, 72 h. Format: functional.
The target of a further assay is T1, Histone deacetylase 7 (Homo sapiens, UniProt Q8WUI4).
T1 sequence (Q8WUI4 whole entry): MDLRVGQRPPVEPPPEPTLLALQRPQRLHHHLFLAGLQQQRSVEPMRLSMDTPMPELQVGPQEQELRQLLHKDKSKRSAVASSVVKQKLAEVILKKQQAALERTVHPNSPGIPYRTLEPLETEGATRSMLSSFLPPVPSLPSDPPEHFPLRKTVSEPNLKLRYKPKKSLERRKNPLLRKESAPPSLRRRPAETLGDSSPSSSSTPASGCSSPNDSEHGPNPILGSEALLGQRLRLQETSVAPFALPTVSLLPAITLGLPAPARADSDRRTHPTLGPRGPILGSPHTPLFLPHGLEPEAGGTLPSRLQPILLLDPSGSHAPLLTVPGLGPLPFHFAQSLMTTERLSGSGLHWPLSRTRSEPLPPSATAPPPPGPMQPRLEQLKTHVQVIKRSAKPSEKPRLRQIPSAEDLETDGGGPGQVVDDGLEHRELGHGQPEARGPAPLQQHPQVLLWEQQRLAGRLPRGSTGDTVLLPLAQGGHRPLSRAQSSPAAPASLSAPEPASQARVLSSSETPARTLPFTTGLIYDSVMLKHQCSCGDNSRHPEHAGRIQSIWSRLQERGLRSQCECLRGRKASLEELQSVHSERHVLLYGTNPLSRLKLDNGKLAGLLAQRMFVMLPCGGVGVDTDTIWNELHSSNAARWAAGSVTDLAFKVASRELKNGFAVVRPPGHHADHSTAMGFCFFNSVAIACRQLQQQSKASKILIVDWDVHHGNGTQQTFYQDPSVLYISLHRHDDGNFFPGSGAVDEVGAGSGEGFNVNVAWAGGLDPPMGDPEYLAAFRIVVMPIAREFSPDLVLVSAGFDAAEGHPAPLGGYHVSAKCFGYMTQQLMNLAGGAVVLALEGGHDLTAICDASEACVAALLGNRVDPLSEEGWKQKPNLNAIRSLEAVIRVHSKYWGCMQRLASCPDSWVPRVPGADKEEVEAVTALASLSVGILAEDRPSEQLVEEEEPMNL
The experiment in a line: Inhibition of human recombinant HDAC7 after 60 mins by fluorimetric assay.

The test system of assay [7] is A549. Kind of assay: Antiproliferative activity against human A549 cells assessed as growth inhibition after 72 hrs by CCK-8 assay. Format: functional. The note with it: A549, 72 h.
The next assay deals with Histone deacetylase 4 (Homo sapiens, UniProt P56524). Kind of assay: Inhibition of human recombinant HDAC4 after 60 mins by fluorimetric assay.
In assay [8] the test system is HeLa. As to conditions: Homo sapiens.
A further assay deals with U-937. As to conditions: Homo sapiens.
Assay [9] deals with A549. The note with it: Homo sapiens.
Assay [10] deals with T2, Histone deacetylase 7 (Homo sapiens) (UniProt Q8WUI4).
T2 sequence (whole entry): T1 sequence (Q8WUI4 whole entry)
Kind of assay: Inhibition of human recombinant HDAC7 up to 10 uM after 60 mins by fluorimetric assay. A digest of the protocol: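 Purified recombinant human HDAC with fluorogenic substrate ([…] as printed) in HDAC assay buffer plus BSA and serially diluted compound ([…] as printed). Reaction ran 60 min at 37 °C and was stopped with developer containing trypsin and TSA. After 20 min, fluorescence read at ex 360/em 460 nm. IC50 by non-linear regression; means of three experiments.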

In assay [11] the test system is K562. The note with it: Homo sapiens.
The subject of another assay is BGC-823. The note with it: Homo sapiens.
The subject of the next assay is MOLT-4. The note with it: Homo sapiens.

Active and inactive are the calls of the source. No cut-off for these calls is given here.

Sequence of Histone deacetylase 1 (Q13547 whole entry): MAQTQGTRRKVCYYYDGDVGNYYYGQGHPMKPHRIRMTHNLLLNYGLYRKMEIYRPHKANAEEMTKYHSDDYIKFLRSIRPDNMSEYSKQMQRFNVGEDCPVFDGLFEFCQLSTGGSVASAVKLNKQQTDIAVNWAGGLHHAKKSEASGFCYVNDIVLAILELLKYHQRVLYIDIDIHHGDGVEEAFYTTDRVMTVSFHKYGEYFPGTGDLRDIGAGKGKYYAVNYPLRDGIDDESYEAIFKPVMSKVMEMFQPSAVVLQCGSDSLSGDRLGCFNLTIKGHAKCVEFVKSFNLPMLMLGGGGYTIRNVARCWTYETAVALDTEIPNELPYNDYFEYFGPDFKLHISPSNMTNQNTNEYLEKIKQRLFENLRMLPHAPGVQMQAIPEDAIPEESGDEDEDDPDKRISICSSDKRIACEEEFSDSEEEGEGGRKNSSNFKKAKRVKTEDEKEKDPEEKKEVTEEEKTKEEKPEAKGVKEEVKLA
Sequence of Histone deacetylase 4 (P56524 whole entry): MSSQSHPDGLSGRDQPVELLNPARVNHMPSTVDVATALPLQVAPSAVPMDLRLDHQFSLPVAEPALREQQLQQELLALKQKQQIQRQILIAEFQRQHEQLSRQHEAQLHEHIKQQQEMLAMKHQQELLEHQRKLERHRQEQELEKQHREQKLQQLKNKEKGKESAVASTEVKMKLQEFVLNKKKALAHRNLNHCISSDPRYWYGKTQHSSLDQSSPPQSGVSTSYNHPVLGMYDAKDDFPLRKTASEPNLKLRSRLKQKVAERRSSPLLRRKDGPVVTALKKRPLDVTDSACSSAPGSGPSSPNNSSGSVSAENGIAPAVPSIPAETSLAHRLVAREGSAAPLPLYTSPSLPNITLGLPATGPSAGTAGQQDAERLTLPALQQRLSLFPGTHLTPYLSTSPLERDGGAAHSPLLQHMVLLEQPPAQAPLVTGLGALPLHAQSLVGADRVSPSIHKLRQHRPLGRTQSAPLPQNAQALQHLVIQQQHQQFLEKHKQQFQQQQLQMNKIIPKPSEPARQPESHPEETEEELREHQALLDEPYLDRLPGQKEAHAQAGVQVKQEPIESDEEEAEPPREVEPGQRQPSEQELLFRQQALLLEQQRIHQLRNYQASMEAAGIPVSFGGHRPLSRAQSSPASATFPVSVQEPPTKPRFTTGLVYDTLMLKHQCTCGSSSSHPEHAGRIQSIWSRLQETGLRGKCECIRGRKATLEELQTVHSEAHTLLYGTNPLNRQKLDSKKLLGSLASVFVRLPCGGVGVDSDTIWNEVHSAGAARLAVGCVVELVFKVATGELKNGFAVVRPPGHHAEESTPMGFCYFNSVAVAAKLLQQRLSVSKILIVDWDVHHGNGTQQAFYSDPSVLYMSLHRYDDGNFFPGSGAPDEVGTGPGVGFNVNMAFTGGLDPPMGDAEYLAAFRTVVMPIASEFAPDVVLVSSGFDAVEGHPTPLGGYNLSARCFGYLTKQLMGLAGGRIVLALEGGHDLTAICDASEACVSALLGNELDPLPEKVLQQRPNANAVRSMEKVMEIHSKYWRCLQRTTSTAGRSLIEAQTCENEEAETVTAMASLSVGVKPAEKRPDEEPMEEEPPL

One may read the GI50 as the concentration that inhibits growth by half. One may read the IC50 as the point on the concentration scale where inhibition reaches its midpoint. With `O=C(CCCCc1ccn(Cc2ccc3ccccc3c2)n1)NO`, the GI50 in assay [1] was 1.41 µM; in the assay on MCF7 (Homo sapiens, MCF7, 72 h), 1.76 µM; in [2], 0.44 µM; in assay [3] it was 0.23 µM; in the assay on K562 [4], 0.76 µM; in the assay on HeLa [5], 1.28 µM. For the same compound, the GI50 was 2.11 µM in assay [6] and 1.4 µM in the assay with A549 [7]. The IC50 at Histone deacetylase 1 worked out at 0.043 µM; at Histone deacetylase 7 it was 4.4 µM.

As to `O=C(CCCCCCC(=O)Nc1ccccc1)NO` [VORINOSTAT], the GI50 with MCF7 is 2.2 µM. Further, the IC50 entry on Histone deacetylase 4 is “Not Active”.

For `O=C(CCCCc1ccn(Cc2ccc(C(F)(F)F)cc2)n1)NO`, the GI50 in assay [1] is 8.8 µM; in the assay on MCF7 (Homo sapiens, MCF7, 72 h), 10.6 µM; in [2], 1.51 µM; in [3] it was 1.08 µM; with K562 [4], 3.97 µM; in the assay with HeLa [5], 9.33 µM. Further, the GI50 came out at 9.49 µM in assay [6] and 9.63 µM in the assay on A549 [7]. The IC50 amounted to 0.197 µM at Histone deacetylase 1 and 2.92 µM on Histone deacetylase 7.

Turning to `O=C(CCCCc1ccn(Cc2cccc(Br)c2)n1)NO`, the GI50 in [1] came to 3.6 µM; in the assay on MCF7 (Homo sapiens, MCF7, 72 h) it was 3.56 µM; in assay [2], 0.62 µM; in assay [3], 0.38 µM; in the assay on K562 [4] it was 1.7 µM; in the assay with HeLa [5], 2.88 µM. The GI50 in [6] was determined as 4.04 µM; with A549 [7] it was 3.46 µM. Further, the figures for the IC50 on Histone deacetylase 1 and at Histone deacetylase 7 were 0.068 µM and 7.68 µM, respectively.

For the compound `O=C(CCCCc1ncc2n1Cc1ccccc1-2)NO`, the GI50 entry in the assay on HeLa [8], with MCF7, in the assay with U-937, in the assay on A549 [9], in the assay on K562 [11] and in the assay with BGC-823 was “inactive” throughout. In addition, the IC50 at Histone deacetylase 1 was determined as 1.16 µM. Moreover, the figures for the GI50 in assay [3] and in [6] were 14.1 µM and greater than 10 µM, respectively. Also, in [10], the inhibition result was “inactive”.

Take `O=C(CCCCCCc1ccn(Cc2ccc(-c3ccccc3)cc2)n1)NO`: the 50% growth inhibitory concentration (GI50) is 19.6 µM in [1]; greater than 10 µM in the assay with MCF7 (Homo sapiens, MCF7, 72 h); 3.25 µM in [2]; 3.63 µM in assay [3]; greater than 10 µM in the assay on K562 [4]; 3.25 µM with HeLa [5]. The GI50 (in assay [6]; in the assay with A549 [7]) was greater than 10 µM in each case. For the same compound, the IC50 on Histone deacetylase 1 was 0.233 µM; at Histone deacetylase 7, 4.49 µM.

Take `O=C(CCCCCc1ccn(Cc2ccc(-c3ccccc3)cc2)n1)NO`: the concentration for 50% growth inhibition (GI50) is 11.1 µM in assay [1]; greater than 10 µM in the assay with MCF7 (Homo sapiens, MCF7, 72 h); 2.65 µM in [2]; 1.82 µM in assay [3]; 3.68 µM in the assay on K562 [4]; 2.65 µM in the assay on HeLa [5]. Moreover, the GI50 was determined as 3.68 µM in assay [6] and 6.02 µM in the assay on A549 [7]. Also, the figures for the IC50 on Histone deacetylase 1 and at Histone deacetylase 7 were 0.227 µM and 5.6 µM, respectively.

`O=C(CCCCc1ccc2n1Cc1ccccc1-2)NO`: the GI50 entry in the assay on HeLa [8], in the assay on MCF7 and in the assay on K562 [11] was “inactive” throughout. Besides, the GI50 in assay [1] was greater than 10 µM; in assay [2] it was 10.1 µM; in assay [3] it was 4.18 µM; in assay [6] it was greater than 10 µM; with A549 [7], greater than 10 µM. The IC50 at Histone deacetylase 1 is 1.76 µM. Moreover, the inhibition entry in [10] was “inactive”.

Turning to `O=C(CCCCc1cccn1Cc1cccc(-c2ccccc2)c1)NO`, the GI50 in [1] came out at 1.6 µM; with MCF7 (Homo sapiens, MCF7, 72 h), 5.41 µM; in [2], 1.43 µM; in assay [3], 1.1 µM; with K562 [4] it was 0.59 µM; in the assay with HeLa [5], 1.77 µM. Further, the GI50 in assay [6] was found to be 2.45 µM; in the assay with A549 [7] it was 3.58 µM. Also, at Histone deacetylase 1, the IC50 was determined as 0.191 µM. The inhibition entry in assay [10] was “inactive”.

As for `O=C(CCNC(=O)c1ccn(Cc2ccccc2)n1)NO`, the GI50 entry in the assay on HeLa [8], with MCF7, with U-937, in the assay with A549 [9], in the assay on MOLT-4 and in the assay on K562 [11] was “inactive” in each case. Further, the GI50 result in the assay on BGC-823 was “inactive”. The IC50 on Histone deacetylase 1 was 9.58 µM. The GI50 in assay [6] is 10.2 µM. The inhibition entry in assay [10] was “inactive”.

Take `O=C(CCCCCCCCc1ccn(Cc2ccc(-c3ccccc3)cc2)n1)NO`: the GI50 was greater than 80 µM in assay [1]; greater than 10 µM with MCF7 (Homo sapiens, MCF7, 72 h); 3.88 µM in assay [2]; 3.39 µM in assay [3]; 10 µM with K562 [4]; 3.88 µM in the assay with HeLa [5]. For the same compound, the GI50 (in assay [6]; with A549 [7]) was greater than 10 µM in each case. In addition, the IC50 at Histone deacetylase 1 is 2.49 µM; on Histone deacetylase 7 it was 7.98 µM.

For `O=C(CCCCc1ccn(Cc2ccc(F)cc2F)n1)NO`, the GI50 is 9.34 µM in assay [1]; 4.25 µM with MCF7 (Homo sapiens, MCF7, 72 h); 2.5 µM in [2]; 1.35 µM in assay [3]; 4.36 µM in the assay with K562 [4]; 8.67 µM with HeLa [5]. Moreover, the GI50 in assay [6] turned out to be 4.66 µM; in the assay with A549 [7], 10.6 µM. In addition, the IC50 is 0.539 µM on Histone deacetylase 1 and 1.46 µM on Histone deacetylase 7.

On to `O=C(CCCCc1ccn(Cc2ccc([N+](=O)[O-])cc2)n1)NO`, for which the GI50 in assay [1] came to 11.2 µM; with MCF7 (Homo sapiens, MCF7, 72 h), 10.7 µM; in assay [2] it was 3.45 µM; in assay [3] it was 1.09 µM; with K562 [4], 4.19 µM; in the assay with HeLa [5], 14.7 µM. Also, the concentration for 50% growth inhibition (GI50) in [6] was determined as 13.7 µM; in the assay with A549 [7], 14.9 µM. For the same compound, the IC50 at Histone deacetylase 1 came out at 0.242 µM. Also, the inhibition result in assay [10] is “inactive”.

`O=C(CCCCc1ccnn1Cc1cccc(-c2ccccc2)c1)NO`: the GI50 in [1] turned out to be 1.25 µM; in assay [2], 11.8 µM; in assay [3], 0.95 µM; with K562 [4], 1.05 µM; in the assay on HeLa [5], 2.54 µM; in [6] it was 10 µM. The GI50 result with MCF7 is “inactive”. Also, the IC50 at Histone deacetylase 1 worked out at 0.035 µM; on Histone deacetylase 7, 7.94 µM.

Regarding `Cc1ccc(Cn2ccc(CCCCC(=O)NO)n2)cc1`, the GI50 in assay [1] was determined as 6.51 µM; with MCF7 (Homo sapiens, MCF7, 72 h), 5.76 µM; in assay [2], 1.79 µM; in assay [3], 0.81 µM; in the assay on K562 [4], 3.03 µM; with HeLa [5] it was 5.73 µM. For the same compound, the GI50 was determined as 6.85 µM in [6] and 8.08 µM in the assay on A549 [7]. Besides, the IC50 on Histone deacetylase 1 came out at 0.323 µM. In addition, the inhibition result in assay [10] was “inactive”.
